According to PubChem BioAssay AID488897 (Broad Institute, 2010):
Results filed as inconclusive are left out. The source made the active and inactive calls.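 The calls were made as follows: active = fitted half-maximal concentration for caspase signal rise at or below the highest valid tested dose; inconclusive = flat fit at 30 to 70% of control, or poor fit; inactive = the rest.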

Tested on: not listed separately
Test: apoptosis induction, A1-2A-tBid fibroblasts – cell-based, tBid as inducer, caspase 3/7 luminescence, dry powder, A1 inhibitor project, dose response (AID 488897)
Conditions: MEF A1-2A-tBid cells, caspase 3/7 luminescence, 3 h; at 150 µM (top of the series)
Summary of the method: (§1)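 Assay system: mouse embryonic fibroblasts co-expressing A1-2A-tBid, primed by tBid. Quantity: 2500 cells per well. Detection: Caspase-Glo 3/7 luminescence. Timing: 3 h compound exposure at 37 °C, 1 h room-temperature detection. Doses: dose-response series, pin-transferred. Evaluation: caspase activation from luminescence increase. Medium: TSA added at seeding.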

| SMILES | caspase activation |
| --- | --- |
| COc1cc(/C=C(/C#N)c2nc3ccccc3[nH]2)ccc1OCC(=O)Nc1ccccc1C(C)C | 1.39% (inactive) |
| C=C1[C@@H](C)[C@H]2[C@H](Cc3ccccc3)NC(=O)[C@]23[C@H](OC(C)=O)/C=C/[C@](C)(O)C(=O)[C@@H](C)C/C=C/[C@H]3[C@@H]1O | 0.731% (inactive) |

Tested on: MEF A1-2A-tBid cells, caspase 3/7 luminescence, 3 h
Test: as above
Conditions: not given
Summary of the method: as §1

| SMILES | AC50 |
| --- | --- |
| COc1cccc(C(=O)C(C#N)=C(SC)SC)c1 | 2.71 µM |
| Cn1c(=NC(=O)CCl)sc2ccccc21 | 3.22 µM |
| Cc1ccc(Sc2c([N+](=O)[O-])c(=O)n(C)c3ccccc23)cc1 | 18.1 µM |
| CC(=O)N[C@H]1[C@H](O[C@H]2CC[C@@]3(C)C(CC[C@]4(C)C3CC=C3[C@@H]5CC(C)(C)CC[C@]5(C(=O)OC5OCC(O)C(O)C5O)C(O)C[C@]34C)C2(C)C)O[C@H](COC2OCC(O)C(OC3OCC(O)C(O)C3O)C2O)[C@@H](O[C@@H]2O[C@@H](C)[C@H](O)[C@@H](O)[C@H]2O[C@@H]2O[C@@H](C)[C@H](O)[C@@H](O)[C@H]2O)[C@@H]1O (stereo partly drawn) | 12.2 µM |
| Cc1c(CCOC(=O)c2ccc(N3CCOCC3)c([N+](=O)[O-])c2)sc[n+]1CC#N | 16.7 µM |
| C/C1=C/C(=O)O[C@@H]2C[C@@H](CC[C@H](C)/C=C\CC1)O[C@@](O)(C1CSC(=O)N1)C2 (stereo partly drawn) | 0.695 µM |
| COc1ccc(N(C(=O)CCl)C(C(=O)NCCc2ccccc2)c2cccs2)cc1Cl (stereo not drawn) | > 150 µM (inactive) |
| O=C(CCl)N=c1sccn1Cc1ccccc1Cl | 1.93 µM |
| Cc1cc(C(=O)CCl)c(C)n1CCc1ccc(Cl)cc1 | 8.01 µM |
| Cc1ccc(CS(=O)(=O)c2ncc(Cl)c(C(=O)Nc3nnc(C(C)C)s3)n2)cc1 | > 46 µM (inactive) |
| O=C(Oc1cccc(/C=N/Nc2nc(Nc3ccccc3)nc(N3CCOCC3)n2)c1)c1ccco1 | 17.6 µM |
| CCc1cc2c(=O)c(-c3cnn(-c4ccccc4)c3)c(C)oc2cc1OCC(=O)Nc1cccc(C)c1 | > 100 µM (inactive) |
| CC(=O)OC(C)(C)/C=C/C(=O)[C@](C)(O)C1[C@H](O)C[C@@]2(C)C3CC=C4C(C[C@H](O)C(=O)C4(C)C)[C@]3(C)C(=O)C[C@]12C (stereo partly drawn) | > 150 µM (inactive) |
| Nc1nc(F)nc2c1ncn2[C@@H]1O[C@H](CO)[C@@H](O)[C@H]1O | 2.35 µM |
| CCOC(=O)CSC1=N/C(=C/c2ccc(-n3cncn3)cc2)C(=O)N1C(C)=O | 9.07 µM |
| C=C1[C@@H](C)[C@H]2[C@H](Cc3ccccc3)NC(=O)[C@]23OC(=O)/C=C\[C@H](O)CCC[C@@H](C)C/C=C/[C@H]3[C@@H]1O | 12.7 µM |
| CC(C)(C)n1nc(-c2ccc(Cl)cc2)c2c(N)ncnc21 | > 150 µM (inactive) |
| Cc1cccc(NC(=O)/C(C#N)=C/c2cn(CC(=O)NCc3ccco3)c3ccccc23)c1 | 7.59 µM |
| Cc1cccc(CS(=O)(=O)c2ncc(Cl)c(C(=O)Nc3nnc(C(C)C)s3)n2)c1 | > 46 µM (inactive) |
| Cc1c(C=O)c(C=O)c(C)n1Cc1ccccc1 | 6.11 µM |
| CCc1nnc(NC(=O)c2nc(S(=O)(=O)Cc3ccccc3)ncc2Cl)s1 | > 68 µM (inactive) |
